{"source": "ChEMBL document CHEMBL1212693", "about": "“Dorsomorphin inhibits BMP signals required for embryogenesis and iron metabolism” (Nat Chem Biol, 2008)", "key": {"[1]": {"test_system": "Danio rerio", "assay": "Inhibition of iron-dextran conjugate-induced hepcidin mRNA expression in zebrafish at 23 ug/g, ip by qRT-PCR analysis", "assay_type": "functional, organism-based", "how_it_was_run": "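Adult zebrafish under tricaine were injected intraperitoneally with 10 µl iron-dextran (100 mg ml−1) plus compound (23 µg g−1) or DMSO vehicle; controls received dextran. Livers were taken 3 h later and RNA was extracted with Trizol. Hepcidin mRNA was measured by qRT-PCR and normalised to liver fatty acid binding protein mRNA, with n = 4 per group.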"}, "[2]": {"organism": "Danio rerio", "assay": "Inhibition of BMPR1 in zebrafish assessed as increase in egr2b expression at 10 uM treated at 12 hrs post-fertilization measured at 48 hrs"}, "[3]": {"organism": "Danio rerio", "assay": "Inhibition of BMPR1 in zebrafish assessed as penetrance of moderate embryonic axis dorsalization at 0.5 uM treated at 3 hrs post-fertilization measured at 48 hrs", "set-up": "scale not given: the % may be the effect or the level left", "how_it_was_run": "(§1)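 Compound added at the stated times and concentrations. Gross morphology scored visually at up to 48 h.p.f. for dorsalization of the embryonic axis.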"}, "[4]": {"test_system": "Mus musculus", "assay": "Inhibition of iron-dextran conjugate-induced Smad-8 phosphorylation in C57BL/6 mouse at 23 ug/g, iv after 1 hr", "assay_type": "functional, organism-based"}, "[5]": {"test_system": "C2C12", "assay": "Cytotoxicity against mouse C2C12 cells at 4 uM by Cell Titer Glo assay", "assay_type": "cell-based", "conditions": "c2c12, 4 µM", "how_it_was_run": "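C2C12 cells seeded at 2,000 cells/well in DMEM with 2% FBS and treated in quadruplicate with BMP ligands plus compound or vehicle. Viability measured by Cell-titer Glo after 5 d culture, using replicate wells treated identically to those for alkaline phosphatase.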"}, "[6]": {"organism": "Danio rerio", "assay": "Inhibition of BMPR1 in zebrafish assessed as penetrance of normal embryonic axis dorsalization at 10 uM treated at 3 hrs post-fertilization measured at 48 hrs", "set-up": "scale not given: the % may be the effect or the level left"}, "[7]": {"organism": "Danio rerio", "assay": "Inhibition of BMPR1 in zebrafish assessed as penetrance of moderate embryonic axis dorsalization at 2 uM treated at 3 hrs post-fertilization measured at 48 hrs", "set-up": "scale not given: the % may be the effect or the level left"}, "[8]": {"organism": "Danio rerio", "assay": "Inhibition of BMPR1 in zebrafish assessed as penetrance of mild embryonic axis dorsalization at 1 uM treated at 3 hrs post-fertilization measured at 48 hrs", "set-up": "scale not given: the % may be the effect or the level left", "how_it_was_run": "as §1"}, "[9]": {"organism": "Danio rerio", "assay": "Inhibition of BMPR1 in zebrafish assessed as severity of embryonic axis dorsalization at 10 uM treated at 2 to 4 hrs post-fertilization measured at 48 hrs", "set-up": "scale not given: the % may be the effect or the level left"}, "[10]": {"organism": "Danio rerio", "assay": "Inhibition of BMPR1 in zebrafish assessed as severity of embryonic axis dorsalization at 10 uM treated at 6 to 8 hrs post-fertilization measured at 48 hrs", "set-up": "scale not given: the % may be the effect or the level left"}, "[11]": {"test_system": "Mus musculus", "assay": "Inhibition of iron-dextran conjugate-induced Smad-1 phosphorylation in C57BL/6 mouse at 23 ug/g, iv after 1 hr", "assay_type": "functional, organism-based"}, "[12]": {"organism": "Danio rerio", "assay": "Inhibition of BMPR1 in zebrafish assessed as penetrance of moderate embryonic axis dorsalization at 10 uM treated at 6 to 8 hrs post-fertilization measured at 48 hrs", "set-up": "scale not given: the % may be the effect or the level left", "how_it_was_run": "as §1"}, "[13]": {"organism": "Danio rerio", "assay": "Inhibition of BMPR1 in zebrafish assessed as penetrance of moderate embryonic axis dorsalization at 10 uM treated at 2 to 6 hrs post-fertilization measured at 48 hrs", "set-up": "scale not given: the % may be the effect or the level left", "how_it_was_run": "as §1"}, "[14]": {"organism": "Mus musculus", "assay": "Inhibition of BMPR1-mediated Smad-8 phosphorylation in BMP6-stimulated mouse PASMC at 4 uM treated 30 mins before BMP6 challenge measured after 30 mins by immunoblot analysis", "how_it_was_run": "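Wild-type mouse PASMCs were kept in RPMI with 0.5% FCS for 24 h. They were preincubated with compound or vehicle for 30 min, then stimulated for 30 min with recombinant BMP2, BMP4, BMP6 or BMP7 at 10 ng ml−1. Lysates in SDS buffer were immunoblotted with anti-phospho-SMAD1/5/8. Total SMAD1 and α-tubulin served as loading controls, and bands were quantified by phosphorimager.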"}, "[15]": {"assay": "(§2) Inhibition of BMPR1-mediated Smad-5 phosphorylation in BMP4-stimulated mouse PASMC treated 30 mins before BMP4 challenge measured after 30 mins by immunoblot analysis", "how_it_was_run": "(§3)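 Mouse PASMCs were held 24 h in RPMI with 0.5% FCS. They were preincubated 30 min with test agent, noggin or vehicle, then exposed to recombinant BMP4 for 30 min. SDS lysates were immunoblotted for phospho-SMAD1/5/8 and bands quantified by phosphorimager. Dose-dependence was fitted as a Hill plot.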"}, "[16]": {"organism": "Mus musculus", "assay": "as §2", "how_it_was_run": "as §3"}, "[17]": {"organism": "Danio rerio", "assay": "Inhibition of BMPR1 in zebrafish assessed as penetrance of normal embryonic axis dorsalization at 10 uM treated continuously from 4 hrs post-fertilization measured after 48 hrs", "set-up": "scale not given: the % may be the effect or the level left"}, "[18]": {"test_system": "Hep 3B2", "assay": "Inhibition of BMPR1-mediated Id1 mRNA expression in IL6-stimulated human Hep3B cells at 10 uM treated 30 mins before IL6 challenge measured after 6 hrs by qRT-PCR analysis", "assay_type": "cell-based", "how_it_was_run": "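Hep3B cells were grown in α-MEM with 10% FBS, then incubated 6 h in α-MEM with 1% fetal calf serum, with or without dorsomorphin and human IL-6 (100 ng ml−1). RNA was Trizol-extracted. Id1 mRNA was measured by qRT-PCR, normalized to 18S rRNA or β-actin mRNA. Triplicate measurements, mean ± s.d.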"}, "[19]": {"organism": "Danio rerio", "assay": "Inhibition of BMPR1 in zebrafish assessed as penetrance of mild embryonic axis dorsalization at 0.2 uM treated at 3 hrs post-fertilization measured at 48 hrs", "set-up": "scale not given: the % may be the effect or the level left", "how_it_was_run": "as §1"}, "[20]": {"organism": "Mus musculus", "assay": "Inhibition of ALK6-mediated Id1 promoter activity in BMPR2 deficient mouse PASMC at 10 uM by immunoblot analysis", "how_it_was_run": "(§4)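 BMPR-II–deficient mouse PASMCs at 50% confluence co-transfected with Id1 promoter firefly luciferase (BRE-Luc, 0.3 µg), caALK2, caALK3 or caALK6 (0.6 µg), and pRL-TK Renilla (0.2 µg). Compound (4–10 µM) or vehicle added 1 h after transfection. Activity read as firefly/Renilla ratio by dual luciferase assay; n = 3, mean ± s.d.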"}, "[21]": {"organism": "Danio rerio", "assay": "Inhibition of BMPR1 in zebrafish assessed as penetrance of normal embryonic axis dorsalization at 0.5 uM treated at 3 hrs post-fertilization measured at 48 hrs", "set-up": "scale not given: the % may be the effect or the level left"}, "[22]": {"organism": "Mus musculus", "assay": "Inhibition of BMPR1-mediated Smad-5 phosphorylation in BMP4-stimulated mouse PASMC at 100 to 200 ng/ml treated 30 mins before BMP4 challenge measured after 30 mins by immunoblot analysis", "how_it_was_run": "as §3"}, "[23]": {"organism": "Danio rerio", "assay": "Inhibition of BMPR1-mediated osteoblast differentiation in zebrafish assessed as decrease in alkaline phosphatase level at 1 to 4 uM treated at 24 hrs post-fertilization measured on day 10 post-fertilization"}, "[24]": {"organism": "Mus musculus", "assay": "Inhibition of ALK2-mediated Id1 promoter activity in BMPR2 deficient mouse PASMC at 10 uM by immunoblot analysis", "how_it_was_run": "as §4"}, "[25]": {"organism": "Mus musculus", "assay": "Inhibition of BMPR1-mediated Smad-1 phosphorylation in BMP7-stimulated mouse BMPR2 deficient PASMC at 4 uM treated 30 mins before BMP7 challenge measured after 30 mins by immunoblot analysis", "how_it_was_run": "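PASMCs (wild-type or BMPR-II–deficient) were kept 24 h in RPMI with 0.5% FCS, preincubated 30 min with compound or vehicle, then stimulated 30 min with recombinant BMP (10 ng ml−1). Extracts in SDS-lysis buffer were immunoblotted for phospho-SMAD1/5/8, with total SMAD1 and α-tubulin as loading controls. Bands were quantitated by phosphorimager.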"}, "[26]": {"organism": "Danio rerio", "assay": "Inhibition of BMPR1 in zebrafish assessed as penetrance of normal embryonic axis dorsalization at 10 uM treated at 2 to 4 hrs post-fertilization measured at 48 hrs", "set-up": "scale not given: the % may be the effect or the level left"}}, "note": "Activity calls are given as the source filed them. The rule behind the calls is not given here."}
{"smiles": "c1cc(-c2cnn3cc(-c4ccc(OCCN5CCCCC5)cc4)cnc23)ccn1", "note": "[DORSOMORPHIN]", "values": [{"measurement": "inhibition", "setting": "[1]", "result": "Active"}, {"measurement": "Activity", "setting": "[2]", "result": "Active"}, {"measurement": "Activity", "setting": "[3]", "result": 0, "unit": "%"}, {"measurement": "inhibition", "setting": "[4]", "result": "Active"}, {"measurement": "Activity", "setting": "[5]", "result": "Non-toxic"}, {"measurement": "Activity", "setting": "[6]", "result": 0, "unit": "%"}, {"measurement": "Activity", "setting": "[7]", "result": 0, "unit": "%"}, {"measurement": "Activity", "setting": "[8]", "result": 0, "unit": "%"}, {"measurement": "Activity", "setting": "[9]", "result": 0, "unit": "%"}, {"measurement": "Activity", "setting": "[10]", "result": 0, "unit": "%"}, {"measurement": "inhibition", "setting": "[11]", "result": "Active"}, {"measurement": "Activity", "setting": "[12]", "result": 5, "unit": "%"}, {"measurement": "Activity", "setting": "[13]", "result": 44, "unit": "%"}, {"measurement": "inhibition", "setting": "[14]", "result": "Active"}, {"measurement": "IC50", "setting": "[15]", "result": 470, "unit": "nM"}, {"measurement": "inhibition", "setting": "[16]", "result": "Dose-dependent effect"}, {"measurement": "Activity", "setting": "[17]", "result": 0, "unit": "%"}, {"measurement": "inhibition", "setting": "[18]", "result": "Active"}, {"measurement": "Activity", "setting": "[19]", "result": 0, "unit": "%"}, {"measurement": "inhibition", "setting": "[20]", "result": "Dose-dependent effect"}, {"measurement": "Activity", "setting": "[21]", "result": 100, "unit": "%"}, {"measurement": "inhibition", "setting": "[22]", "result": "Active"}, {"measurement": "inhibition", "setting": "[23]", "result": "Active"}, {"measurement": "inhibition", "setting": "[24]", "result": "Dose-dependent effect"}, {"measurement": "inhibition", "setting": "[25]", "result": "Active"}, {"measurement": "Activity", "setting": "[26]", "result": 0, "unit": "%"}]}
